pEC50, pKi: −log10 of the molar value.
Molecular target: Oxysterols receptor LXR-beta (Homo sapiens) (UniProt P55055)
Experiment: Agonist activity at human LXRbeta assessed as association of SRC1 to LXRbeta ligand binding domain by FRET based cell-free ligand sensing assay relative to 2-(3-(3-((2-chloro-3-(trifluoromethyl)benzyl)(2,2-diphenylethyl)amino)propoxy)phenyl)acetic acid
Parameters: concentration or dose not given beside the values
Conditions: not given

| Activity [%] | SMILES |
| --- | --- |
| 68 | CCC(CC)(C(=O)O)c1cccc(OCCCN(Cc2cccc(C(F)(F)F)c2Cl)CC(c2ccccc2)c2ccccc2)c1 |
| 90 | CC(C(=O)O)c1cccc(OCCCN(Cc2cccc(C(F)(F)F)c2Cl)CC(c2ccccc2)c2ccccc2)c1 (stereo not given) |
| 89 | C[C@H](CCOc1cccc(CC(=O)O)c1)N(Cc1cccc(C(F)(F)F)c1Cl)CC(c1ccccc1)c1ccccc1 [ABEQUOLIXRON] |

Tested on: not listed separately
Experiment: Plasma clearance in Sprague-Dawley rat at 2.6 mg/kg, iv
Format: ADME, organism-based
Parameters: dose 2.6 mg/kg, route intravenous
Conditions: not given

| clearance [mL/min/kg] | SMILES |
| --- | --- |
| 23.7 | C[C@H](CCOc1cccc(CC(=O)O)c1)N(Cc1cccc(C(F)(F)F)c1Cl)CC(c1ccccc1)c1ccccc1 [ABEQUOLIXRON] |

Molecular target: T1, Oxysterols receptor LXR-beta (Homo sapiens, UniProt P55055)
T1 sequence (P55055 whole entry): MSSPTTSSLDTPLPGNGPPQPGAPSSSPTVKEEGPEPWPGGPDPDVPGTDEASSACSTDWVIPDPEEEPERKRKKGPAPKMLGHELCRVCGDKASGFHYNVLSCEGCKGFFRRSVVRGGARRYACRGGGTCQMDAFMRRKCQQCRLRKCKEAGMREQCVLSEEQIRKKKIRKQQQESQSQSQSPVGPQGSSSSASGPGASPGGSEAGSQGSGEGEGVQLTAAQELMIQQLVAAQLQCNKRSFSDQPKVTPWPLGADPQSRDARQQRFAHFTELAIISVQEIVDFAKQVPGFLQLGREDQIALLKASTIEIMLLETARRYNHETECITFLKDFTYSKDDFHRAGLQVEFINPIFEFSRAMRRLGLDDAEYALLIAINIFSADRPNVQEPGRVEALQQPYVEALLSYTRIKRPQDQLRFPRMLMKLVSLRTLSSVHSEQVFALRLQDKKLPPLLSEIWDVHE
Experiment: Agonist activity at human LXRbeta assessed as association of SRC1 to LXRbeta ligand binding domain by FRET based cell-free ligand sensing assay
Conditions: not given
Procedure, shortened: (§1)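 Cell-free FRET ligand-sensing assay measuring ligand-dependent recruitment of a 24-amino-acid steroid receptor coactivator 1 (SRC1) fragment to the LXR ligand-binding domain. Percent efficacy is expressed against the maximal agonist response of the reference agonist. Values are means of at least two experiments, standard deviation ≤10%.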

| pEC50 | SMILES |
| --- | --- |
| 6.76 | CCC(CC)(C(=O)O)c1cccc(OCCCN(Cc2cccc(C(F)(F)F)c2Cl)CC(c2ccccc2)c2ccccc2)c1 |
| 7.82 | CC(C(=O)O)c1cccc(OCCCN(Cc2cccc(C(F)(F)F)c2Cl)CC(c2ccccc2)c2ccccc2)c1 (stereo not given) |
| 7.60 | C[C@H](CCOc1cccc(CC(=O)O)c1)N(Cc1cccc(C(F)(F)F)c1Cl)CC(c1ccccc1)c1ccccc1 [ABEQUOLIXRON] |

Tested on: Macrophage
Experiment: Increase in ABCG1 gene expression in human primary macrophages at 100 nM relative to control
Format: functional
Conditions: not given

| SMILES | fold change (FC) |
| --- | --- |
| C[C@H](CCOc1cccc(CC(=O)O)c1)N(Cc1cccc(C(F)(F)F)c1Cl)CC(c1ccccc1)c1ccccc1 [ABEQUOLIXRON] | 8 |

Tested on: Macrophage
Experiment: Increase in ABCG1 gene expression in human primary macrophages at 30 nM relative to control
Format: functional
Conditions: not given

| SMILES | fold change (FC) |
| --- | --- |
| C[C@H](CCOc1cccc(CC(=O)O)c1)N(Cc1cccc(C(F)(F)F)c1Cl)CC(c1ccccc1)c1ccccc1 [ABEQUOLIXRON] | 4.2 |

Molecular target: T2, Nuclear receptor subfamily 1 group I member 2 (Homo sapiens, UniProt O75469)
T2 sequence (O75469 whole entry): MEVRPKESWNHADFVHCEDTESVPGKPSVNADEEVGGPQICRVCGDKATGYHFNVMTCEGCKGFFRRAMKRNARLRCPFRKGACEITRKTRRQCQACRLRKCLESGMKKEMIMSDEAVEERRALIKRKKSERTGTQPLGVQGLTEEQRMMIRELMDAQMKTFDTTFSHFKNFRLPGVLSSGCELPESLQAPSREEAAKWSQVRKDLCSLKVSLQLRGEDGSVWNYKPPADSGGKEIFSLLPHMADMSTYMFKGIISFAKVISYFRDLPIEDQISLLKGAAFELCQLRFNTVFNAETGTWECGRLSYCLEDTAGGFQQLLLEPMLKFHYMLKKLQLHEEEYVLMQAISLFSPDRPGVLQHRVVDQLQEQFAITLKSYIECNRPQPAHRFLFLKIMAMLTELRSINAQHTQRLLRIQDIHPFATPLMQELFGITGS
Experiment: Binding affinity to PXR by scintillation proximity binding assay
Conditions: not given

| pKi | SMILES |
| --- | --- |
| < 5.00 | C[C@H](CCOc1cccc(CC(=O)O)c1)N(Cc1cccc(C(F)(F)F)c1Cl)CC(c1ccccc1)c1ccccc1 [ABEQUOLIXRON] |

Tested on: Macrophage
Experiment: Increase in ABCA1 gene expression in human primary macrophages at 100 nM relative to control
Format: functional
Conditions: not given

| SMILES | fold change (FC) |
| --- | --- |
| C[C@H](CCOc1cccc(CC(=O)O)c1)N(Cc1cccc(C(F)(F)F)c1Cl)CC(c1ccccc1)c1ccccc1 [ABEQUOLIXRON] | 6.3 |

Tested on: not listed separately
Experiment: Half life in Sprague-Dawley rat at 4.5 mg/kg, po
Format: ADME, organism-based
Parameters: dose 4.5 mg/kg, route oral
Conditions: in vivo
Procedure, shortened: (§2)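 Pharmacokinetics were measured after an intravenous dose of 2.6 mg/kg and an oral dose of 4.5 mg/kg. Oral half-life and oral bioavailability (F%) are reported as mean ± deviation.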

| half-life [h] | SMILES |
| --- | --- |
| 2.4 | C[C@H](CCOc1cccc(CC(=O)O)c1)N(Cc1cccc(C(F)(F)F)c1Cl)CC(c1ccccc1)c1ccccc1 [ABEQUOLIXRON] |

Tested on: not listed separately
Experiment: Volume of distribution at steady state in Sprague-Dawley rat at 2.6 mg/kg, iv
Format: ADME, organism-based
Parameters: dose 2.6 mg/kg, route intravenous
Conditions: in vivo, read-out: Vdss

| Vd [L/kg] | SMILES |
| --- | --- |
| 1.9 | C[C@H](CCOc1cccc(CC(=O)O)c1)N(Cc1cccc(C(F)(F)F)c1Cl)CC(c1ccccc1)c1ccccc1 [ABEQUOLIXRON] |

Tested on: Macrophage
Experiment: Increase in ABCG1 gene expression in human primary macrophages
Format: functional, cell-based
Conditions: not given

| SMILES | Activity |
| --- | --- |
| C[C@H](CCOc1cccc(CC(=O)O)c1)N(Cc1cccc(C(F)(F)F)c1Cl)CC(c1ccccc1)c1ccccc1 [ABEQUOLIXRON] | Dose-dependent effect |

Molecular target: T3, Oxysterols receptor LXR-alpha (Homo sapiens, UniProt Q13133)
T3 sequence (Q13133 whole entry): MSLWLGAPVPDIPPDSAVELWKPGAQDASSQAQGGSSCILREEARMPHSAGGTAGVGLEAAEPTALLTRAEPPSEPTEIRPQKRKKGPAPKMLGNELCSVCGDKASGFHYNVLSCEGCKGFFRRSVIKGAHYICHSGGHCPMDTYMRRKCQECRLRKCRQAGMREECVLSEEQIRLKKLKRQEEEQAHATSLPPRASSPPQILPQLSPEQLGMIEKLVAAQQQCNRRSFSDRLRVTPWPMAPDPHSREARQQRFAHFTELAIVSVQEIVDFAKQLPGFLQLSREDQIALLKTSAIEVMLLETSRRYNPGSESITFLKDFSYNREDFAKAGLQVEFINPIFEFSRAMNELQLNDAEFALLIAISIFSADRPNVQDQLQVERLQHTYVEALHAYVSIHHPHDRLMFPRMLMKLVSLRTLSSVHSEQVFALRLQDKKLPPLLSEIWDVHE
Experiment: Agonist activity at human LXRalpha assessed as association of SRC1 to LXRalpha ligand binding domain by FRET based cell-free ligand sensing assay
Conditions: not given
Procedure, shortened: as §1

| pEC50 | SMILES |
| --- | --- |
| 6.42 | CCC(CC)(C(=O)O)c1cccc(OCCCN(Cc2cccc(C(F)(F)F)c2Cl)CC(c2ccccc2)c2ccccc2)c1 |
| 7.34 | CC(C(=O)O)c1cccc(OCCCN(Cc2cccc(C(F)(F)F)c2Cl)CC(c2ccccc2)c2ccccc2)c1 (stereo not given) |
| 7.13 | C[C@H](CCOc1cccc(CC(=O)O)c1)N(Cc1cccc(C(F)(F)F)c1Cl)CC(c1ccccc1)c1ccccc1 [ABEQUOLIXRON] |

Tested on: not listed separately
Experiment: Cmax in Sprague-Dawley rat at 2.6 mg/kg, iv
Format: ADME, organism-based
Parameters: dose 2.6 mg/kg, route intravenous
Conditions: in vivo

| Cmax [ng/mL] | SMILES |
| --- | --- |
| 2130 | C[C@H](CCOc1cccc(CC(=O)O)c1)N(Cc1cccc(C(F)(F)F)c1Cl)CC(c1ccccc1)c1ccccc1 [ABEQUOLIXRON] |

Tested on: Macrophage
Experiment: Increase in ABCA1 gene expression in human primary macrophages at 30 nM relative to control
Format: functional
Conditions: not given

| SMILES | fold change (FC) |
| --- | --- |
| C[C@H](CCOc1cccc(CC(=O)O)c1)N(Cc1cccc(C(F)(F)F)c1Cl)CC(c1ccccc1)c1ccccc1 [ABEQUOLIXRON] | 3.6 |

Tested on: Macrophage
Experiment: Increase in SREBP1 gene expression in human primary macrophages at 100 nM relative to control
Format: functional
Conditions: not given

| SMILES | fold change (FC) |
| --- | --- |
| C[C@H](CCOc1cccc(CC(=O)O)c1)N(Cc1cccc(C(F)(F)F)c1Cl)CC(c1ccccc1)c1ccccc1 [ABEQUOLIXRON] | 5.5 |

Tested on: not listed separately
Experiment: Half life in Sprague-Dawley rat at 2.6 mg/kg, iv
Format: ADME, organism-based
Parameters: dose 2.6 mg/kg, route intravenous
Conditions: in vivo

| half-life [h] | SMILES |
| --- | --- |
| 1.82 | C[C@H](CCOc1cccc(CC(=O)O)c1)N(Cc1cccc(C(F)(F)F)c1Cl)CC(c1ccccc1)c1ccccc1 [ABEQUOLIXRON] |

Tested on: not listed separately
Experiment: Oral bioavailability in Sprague-Dawley rat at 4.5 mg/kg
Format: ADME, organism-based
Conditions: in vivo
Procedure, shortened: as §2

| bioavailability [%] | SMILES |
| --- | --- |
| 71 | C[C@H](CCOc1cccc(CC(=O)O)c1)N(Cc1cccc(C(F)(F)F)c1Cl)CC(c1ccccc1)c1ccccc1 [ABEQUOLIXRON] |

Tested on: RAW264.7
Experiment: Induction of [3H]cholesterol efflux in mouse RAW264.7 cells loaded with acetylated-LDL after 24 hrs relative to 2-(3-(3-((2-chloro-3-(trifluoromethyl)benzyl)(2,2-diphenylethyl)amino)propoxy)phenyl)acetic acid
Format: functional
Conditions: not given
Procedure, shortened: (§3)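 Mouse RAW 264.7 macrophages were grown overnight, then loaded for 24 h with acetylated LDL (final 50 µg/mL) plus 3H-cholesterol (5 µCi/mL). Cells were washed and held 24 h in serum-free, phenol red-free medium with 1% fatty acid-free BSA and compound in DMSO. Efflux then ran 24 h into medium with 0.1% BSA, 5 µg/mL apoA-I and fresh compound. Filtered medium and NaOH cell lysate were counted by scintillation.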

| SMILES | fold change (FC) |
| --- | --- |
| CC(C(=O)O)c1cccc(OCCCN(Cc2cccc(C(F)(F)F)c2Cl)CC(c2ccccc2)c2ccccc2)c1 (stereo not given) | 2 |
| C[C@H](CCOc1cccc(CC(=O)O)c1)N(Cc1cccc(C(F)(F)F)c1Cl)CC(c1ccccc1)c1ccccc1 [ABEQUOLIXRON] | 2 |

Tested on: Macrophage
Experiment: Increase in ABCA1 gene expression in human primary macrophages
Format: functional, cell-based
Conditions: not given

| SMILES | Activity |
| --- | --- |
| C[C@H](CCOc1cccc(CC(=O)O)c1)N(Cc1cccc(C(F)(F)F)c1Cl)CC(c1ccccc1)c1ccccc1 [ABEQUOLIXRON] | Dose-dependent effect |

Molecular target: T4, Oxysterols receptor LXR-alpha (Homo sapiens) (UniProt Q13133)
T4 sequence (whole entry): T3 sequence (Q13133 whole entry)
Experiment: Agonist activity at human LXRalpha assessed as association of SRC1 to LXRalpha ligand binding domain by FRET based cell-free ligand sensing assay relative 2-(3-(3-((2-chloro-3-(trifluoromethyl)benzyl)(2,2-diphenylethyl)amino)propoxy)phenyl)acetic acid
Conditions: not given
Procedure, shortened: as §1

| Activity [%] | SMILES |
| --- | --- |
| 69 | CCC(CC)(C(=O)O)c1cccc(OCCCN(Cc2cccc(C(F)(F)F)c2Cl)CC(c2ccccc2)c2ccccc2)c1 |
| 100 | CC(C(=O)O)c1cccc(OCCCN(Cc2cccc(C(F)(F)F)c2Cl)CC(c2ccccc2)c2ccccc2)c1 (stereo not given) |
| 100 | C[C@H](CCOc1cccc(CC(=O)O)c1)N(Cc1cccc(C(F)(F)F)c1Cl)CC(c1ccccc1)c1ccccc1 [ABEQUOLIXRON] |

Tested on: RAW264.7
Experiment: Induction of [3H]cholesterol efflux in mouse RAW264.7 cells loaded with acetylated-LDL after 24 hrs
Format: functional, cell-based
Conditions: not given
Procedure, shortened: as §3

| pEC50 | SMILES |
| --- | --- |
| 7.82 | CC(C(=O)O)c1cccc(OCCCN(Cc2cccc(C(F)(F)F)c2Cl)CC(c2ccccc2)c2ccccc2)c1 (stereo not given) |
| 7.77 | C[C@H](CCOc1cccc(CC(=O)O)c1)N(Cc1cccc(C(F)(F)F)c1Cl)CC(c1ccccc1)c1ccccc1 [ABEQUOLIXRON] |
